# ChEMBL document CHEMBL1240442, “Design and synthesis of novel tricyclic benzoxazines as potent 5-HT(1A/B/D) receptor antagonists leading to the discovery of 6-{2-[4-(2-methyl-5-quinolinyl)-1-piperazinyl]ethyl}-4H-imidazo[5,1-c][1,4]benzoxazine-3-carboxamide (GSK588045)” (J Med Chem, 2010)
# Experiments:
# Format in all cases: ADME, organism-based
# [1] = Oral bioavailability in Sprague-Dawley rat at 1 mg/kg; conditions: in vivo
# How it was run: (§1)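 Male Sprague-Dawley rats given 0.5 mg free base/kg iv bolus and 1 mg/kg po. Blood compound levels measured by protein precipitation and HPLC-MS/MS.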
# [2] = Volume of distribution at steady state in Sprague-Dawley rat at 0.5 mg/kg, iv and 1 mg/kg, po; conditions: in vivo, read-out: Vdss; how it was run: as §1
# [3] = Half life in Sprague-Dawley rat at 0.5 mg/kg, iv and 1 mg/kg, po; conditions: in vivo; how it was run: as §1
# [4] = Ratio of drug level in brain to blood in Sprague-Dawley rat at 0.5 mg/kg, iv and 1 mg/kg, po after 1 hr; conditions: brain/whole blood, read-out: BBR
# [5] = Clearance in Sprague-Dawley rat blood at 0.5 mg/kg, iv and 1 mg/kg, po; conditions: whole blood; how it was run: as §1
compound,measurement,setting,value
CC(=O)c1ncn2c1COc1c(CCN3CCN(c4cccc5nc(C)ccc45)CC3)cccc1-2,bioavailability,[1],43%
same,Vd,[2],7.1 L/kg
same,half-life,[3],8.7 h
same,Kp at 1 h,[4],2.7
same,clearance,[5],10 mL/min/kg
Cc1ccc2c(N3CCN(CCc4cccc5c4OCc4nnc(C)n4-5)CC3)cccc2n1,bioavailability,[1],51%
same,Vd,[2],1.6 L/kg
same,half-life,[3],1.8 h
same,Kp at 1 h,[4],0.5
same,clearance,[5],12 mL/min/kg
Cc1ccc2c(N3CCN(CCc4cccc5c4OCc4c(C(=O)N(C)C)ncn4-5)CC3)cccc2n1,bioavailability,[1],50%
same,Vd,[2],3.5 L/kg
same,half-life,[3],2.1 h
same,Kp at 1 h,[4],1.8
same,clearance,[5],29 mL/min/kg
Cc1ccc2c(N3CCN(CCc4cccc5c4OCc4c(C#N)ncn4-5)CC3)cccc2n1,bioavailability,[1],48%
same,Vd,[2],3.9 L/kg
same,half-life,[3],5.1 h
same,Kp at 1 h,[4],1.6
same,clearance,[5],10 mL/min/kg
CNC(=O)c1ncn2c1COc1c(CCN3CCN(c4cccc5nc(C)ccc45)CC3)cccc1-2,bioavailability,[1],104%
same,Vd,[2],3.8 L/kg
same,half-life,[3],6.3 h
same,Kp at 1 h,[4],2.4
same,clearance,[5],8 mL/min/kg
Cc1ccc2c(N3CCN(CCc4cccc5c4OCc4c(C(N)=O)ncn4-5)CC3)cccc2n1,bioavailability,[1],45%
same,Vd,[2],2.9 L/kg
same,half-life,[3],4.4 h
same,Kp at 1 h,[4],1.1
same,clearance,[5],10 mL/min/kg
Cc1ccc2c(N3CCN(CCc4cccc5c4OCc4c(C(=O)N6CCCC6)ncn4-5)CC3)cccc2n1,bioavailability,[1],43%
same,Vd,[2],5 L/kg
same,half-life,[3],3.1 h
same,Kp at 1 h,[4],3.2
same,clearance,[5],20 mL/min/kg
Cc1ccc2c(N3CCN(CCc4cccc5c4OCc4c(C(=O)N6CCOCC6)ncn4-5)CC3)cccc2n1,bioavailability,[1],65%
same,Vd,[2],5.5 L/kg
same,half-life,[3],7.6 h
same,Kp at 1 h,[4],1.7
same,clearance,[5],12 mL/min/kg
